{
  "source": "the RNAGym collection of RNA variant scans (doi:10.1126/science.aae0568)",
  "parents": {"B1": {"name": "tRNA (parent)", "chain": "GUUCCGUUGGCGUAAUGGUAACGCGUCUCCCUCCUAAGGAGAAGACUGCGGGUUCGAGUCCCGUACGGAACG"}},
  "note": "Fewer inactive variants are shown than the library holds.",
  "data": [
    {"variants_of": "B1", "assay": "yeast fitness relative to wild type (ratio to wild type); higher = fitter; tRNA-Arg(CCU), competitive growth, 37 C, YPD", "outline": "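Variants of the tRNA-Arg(CCU) gene, chemically synthesised with a 3% per-site mutation rate at 69 sites, were placed at the native genomic locus in Saccharomyces cerevisiae. The pooled strains were competed in YPD at 37°C for 24 hours in six parallel replicates. Gene amplicons from the start population and from each end population were read by 100-nucleotide paired-end sequencing. Darwinian fitness relative to wild type came from changes in genotype frequencies; genotypes needed ≥ 100 starting reads, and estimates < 0.5 were set to 0.5.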", "values": [
      {"variant": "C5G A20G A42U", "yeast fitness": 0.66},
      {"variant": "A15G G41C G51C", "yeast fitness": "≤ 0.5"},
      {"variant": "C24U A43U U47C", "yeast fitness": 0.794},
      {"variant": "G10A U16A C24A G39C A43U C60U", "yeast fitness": "≤ 0.5"},
      {"variant": "A21C C30U C62A", "yeast fitness": 0.644},
      {"variant": "U3A G9A G48A", "yeast fitness": 0.621},
      {"variant": "U2G G48C G52C C62G", "yeast fitness": 0.541},
      {"variant": "G18A C24G C30U", "yeast fitness": "≤ 0.5"},
      {"variant": "U35A G56A", "yeast fitness": 0.817},
      {"variant": "C5G G23C G48A G67A", "yeast fitness": 0.567},
      {"variant": "U28A C33G A43C C61U A69U", "yeast fitness": "≤ 0.5"},
      {"variant": "A20G A43U C46U A57U", "yeast fitness": "≤ 0.5"},
      {"variant": "G6C G18A", "yeast fitness": 0.729},
      {"variant": "G10C A21G C30A G38C C46U", "yeast fitness": 0.681},
      {"variant": "U3A U8A U32A U47A A57U", "yeast fitness": "≤ 0.5"},
      {"variant": "A20C C31A G39C C49U", "yeast fitness": "≤ 0.5"},
      {"variant": "C5U C29G C49U A69U", "yeast fitness": "≤ 0.5"},
      {"variant": "C5U C11U A14C C61A", "yeast fitness": "≤ 0.5"},
      {"variant": "C30U A40C A57C", "yeast fitness": "≤ 0.5"},
      {"variant": "U2G C4U G6C C22G G25C U32A G52A U59C C61A C62U", "yeast fitness": "≤ 0.5"},
      {"variant": "C22G C27A G63A", "yeast fitness": "≤ 0.5"},
      {"variant": "G10C U64C", "yeast fitness": 0.618},
      {"variant": "G9C G41C A45U G50A G67C", "yeast fitness": 0.616},
      {"variant": "A20U G50A A57U", "yeast fitness": 0.529},
      {"variant": "U3C U8G U32A C33G C62U", "yeast fitness": "≤ 0.5"},
      {"variant": "A15U C22G C31U A57C", "yeast fitness": "≤ 0.5"},
      {"variant": "U7G C22U C49G G50C", "yeast fitness": 0.512},
      {"variant": "C4A A65U C66A", "yeast fitness": "≤ 0.5"},
      {"variant": "G9C A14U", "yeast fitness": 0.509},
      {"variant": "C11U U19G C33U A40G G67A", "yeast fitness": "≤ 0.5"},
      {"variant": "U3C G9C C11U C29G C30A U64G A69C", "yeast fitness": "≤ 0.5"},
      {"variant": "U53A G56A", "yeast fitness": 0.636},
      {"variant": "U32C A42C G44C A69C", "yeast fitness": "≤ 0.5"},
      {"variant": "C11U G39C C55G", "yeast fitness": "≤ 0.5"},
      {"variant": "G50U C61A", "yeast fitness": "≤ 0.5"},
      {"variant": "C31U A36U A69C", "yeast fitness": 0.591},
      {"variant": "A42G G67A G68A", "yeast fitness": "≤ 0.5"},
      {"variant": "C5A U35G A69C", "yeast fitness": "≤ 0.5"},
      {"variant": "C5A C29A", "yeast fitness": 0.612},
      {"variant": "C4U C30U C31G C62U", "yeast fitness": 0.766},
      {"variant": "G23A C29G A45U C60G C61U A69G", "yeast fitness": 0.59},
      {"variant": "G10C G56A A70C", "yeast fitness": 0.554},
      {"variant": "U13C A42U", "yeast fitness": 0.923},
      {"variant": "G17C C27A U32C C61A C66U", "yeast fitness": "≤ 0.5"},
      {"variant": "A36U A45U A57U", "yeast fitness": "≤ 0.5"},
      {"variant": "C11U A45U C49G A65U", "yeast fitness": "≤ 0.5"},
      {"variant": "C5U U8A C11U U35G A43U C46G U53C A69C", "yeast fitness": "≤ 0.5"},
      {"variant": "G9C C24G A40U C55A", "yeast fitness": "≤ 0.5"},
      {"variant": "G12A G23C C49A A57C", "yeast fitness": "≤ 0.5"},
      {"variant": "C11G G12A A42U", "yeast fitness": "≤ 0.5"},
      {"variant": "C11A A14U C30U C33A A36U A57G", "yeast fitness": "≤ 0.5"},
      {"variant": "G18C C49G A65U", "yeast fitness": 0.66},
      {"variant": "A14U C29A U54A U59A", "yeast fitness": 0.574},
      {"variant": "C33G U54G", "yeast fitness": "≤ 0.5"},
      {"variant": "C24U A57U", "yeast fitness": 0.641},
      {"variant": "G12A C30G U47C U54C", "yeast fitness": "≤ 0.5"},
      {"variant": "A57G C60A", "yeast fitness": 0.636},
      {"variant": "A20G C27A U35C A36G A42U", "yeast fitness": "≤ 0.5"},
      {"variant": "G10A U64C A69U", "yeast fitness": 0.542},
      {"variant": "U8C G23A C30G C61A G67A", "yeast fitness": "≤ 0.5"},
      {"variant": "U26G G39A C46G G68A", "yeast fitness": 0.522},
      {"variant": "C24U C61A", "yeast fitness": 0.612},
      {"variant": "U2G G18A A40C G68C", "yeast fitness": "≤ 0.5"},
      {"variant": "C29U C62G", "yeast fitness": 0.656},
      {"variant": "A14C U32G C34G A43U G58C G67U", "yeast fitness": "≤ 0.5"},
      {"variant": "C33U A40U", "yeast fitness": 0.616},
      {"variant": "C5U A14U C24G", "yeast fitness": "≤ 0.5"},
      {"variant": "A21C C31A U32G A40G", "yeast fitness": "≤ 0.5"},
      {"variant": "U16G A20C G25A A43U G50A C55U", "yeast fitness": "≤ 0.5"},
      {"variant": "A36C C55G", "yeast fitness": 0.556},
      {"variant": "C30A C31U A45C C55G C60A", "yeast fitness": "≤ 0.5"},
      {"variant": "U16A C22A C66U", "yeast fitness": 0.675},
      {"variant": "C22A G52A", "yeast fitness": 0.637},
      {"variant": "A14G C22U C33G", "yeast fitness": "≤ 0.5"},
      {"variant": "U26A A70C", "yeast fitness": 0.928},
      {"variant": "C30U C31G C66U", "yeast fitness": 0.512},
      {"variant": "G6C C11G A15U C31G C61G A69G", "yeast fitness": 0.657},
      {"variant": "A40G G44A A45U C49U", "yeast fitness": "≤ 0.5"},
      {"variant": "C22U C24A G25U A42G", "yeast fitness": "≤ 0.5"},
      {"variant": "A21U C24A A45U C62A A69C", "yeast fitness": "≤ 0.5"},
      {"variant": "G12A C24A C27A", "yeast fitness": "≤ 0.5"},
      {"variant": "G56A G67C", "yeast fitness": 0.812},
      {"variant": "C33A G39A G50C G67C", "yeast fitness": 0.573},
      {"variant": "C33G A42U A43U A65C G68C", "yeast fitness": 0.553}
    ]}
  ]
}
